Compounds with a hit are over-represented: about 1.7% of the library has one in this group of screens.
EBNA-1 inh: EBNA-1 DNA-binding inhibitors, primary screen, biochemical, fluorescence polarization. 300,000 tested, 0.34% active. inhibition, % at 14.8 µM. AID 1950, 2009; in the data active = inhibition above about 28%
UBC13 polyUb: UBC13 polyubiquitin chain formation inhibitors, primary screen, biochemical, TR-FRET, uHTS. Ubiquitin-conjugating enzyme E2 N (Homo sapiens), P61088. inhibition, % at 20 µM. 330,000 tested, 0.47% active. AID 485273, 2010; in the data active = inhibition above about 45%, passing the limit was not always enough
PREPL inh: PREPL enzyme inhibitors, primary screen, biochemical, fluorescence polarization | Prolyl endopeptidase-like (Homo sapiens), Q4J6C6 | recombinant PREPL, fluorescence polarization activity-based probe | inhibition, % at 5.96 µM | 320,000 tested, 0.68% active | AID 2751, 2010; in the data active = inhibition above about 43%
ZTA counter: counter-screen for EBNA-1 inhibitors: inhibitors of Epstein-Barr virus ZTA; inhibition, % at 11 µM; ZTA-DNA binding, fluorescence polarization; AID 2234; P03206; 320,000 tested, 0.15% active; in the data active = inhibition above about 33%
Apaf1 inhib: inhibitors of human Apaf-1 apoptosome, primary screen, biochemical, DEVD-Rh110 fluorescence, uHTS; 330,000 tested, 0.71% active; inhibition, % at 20 µM; Apoptotic protease-activating factor 1 (Homo sapiens), O14727; AID 489030, 2010; reconstituted apoptosome caspase-3 activity; active = inhibition of at least 40% at 20 µM
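Material: reconstituted apoptosome with Apaf-1, cytochrome c, caspase-9, procaspase-3, dATP; medium: pH 7.5 Hepes buffer with CHAPS, BSA, DTT; also added: cytochrome c and DEVD-Rh110 substrate; timing: 30 min plus 50 min, RT; signal: Rh110 fluorescence intensity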
Apaf-1 inh conf: Apaf-1 inhibitors, single-dose retest, confirmation, biochemical, fluorescence, DEVD-Rh110, 20 µM | shares compounds with Apaf1 inhib | reconstituted apoptosome, caspase-3 DEVD-Rh110 fluorescence | inhibition, % at 20 µM | 1,800 tested, 25% active | AID 504614, 2011;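 active = mean inhibition of at least 40% at 20 µM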
Rh110 interf inh: Rh110 fluorescence interference by putative Apaf-1 inhibitors, confirmation, artefact control for Apaf-1 inhibitor project, biochemical, 20 µM; quenched caspase reaction; 1,800 tested, under 10 active; shares compounds with Apaf1 inhib; activation (fluorescence interference), % at 20 µM;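 active = signal rise of 40% or more at 20 µM, treated as a fluorescence artifact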
Fluor interf inh: fluorescence interference of Apaf-1 inhibitor hits, dose response, artefact control for Apaf-1 inhibitor project. shares compounds with Apaf1 inhib. fluorescence interference counterscreen, Apaf-1 assay format. IC50, µM. 460 tested, under 10 active. AID 588538, 2011; call rule not given here
Each line names hits and unclear results; the compound was inactive in the other large screens (follow-up assays come after a bar, where shown).

O=C1C=C(c2ccc(OC(F)(F)F)cc2)C[C@@H](c2ccc(F)cc2)C1	Apaf1 inhib 54 (no result: EBNA-1 inh) | Apaf-1 inh conf inactive | Rh110 interf inh inactive
C[C@H](CO)N1C[C@H](C)[C@@H](CN(C)Cc2ccc(-c3ccccc3)cc2)Oc2c(NC(=O)Cc3ccccc3)cccc2C1=O	Apaf1 inhib 43 (no result: EBNA-1 inh, ZTA counter) | Apaf-1 inh conf inactive | Rh110 interf inh inactive
CN(C)c1ccc(-c2cccc(C3CC=CC4C3C(=O)N(Cc3ccccc3)C4c3ccc(C(F)(F)F)cc3)c2)cc1 (stereo not given)	none
Nc1nc(N2C(=O)C3CC=CCC3C2=O)nn1-c1ccccc1 (stereo not given)	none
COc1ccc(-c2cc3c(nn2)-c2ccccc2C3=O)cc1	Apaf1 inhib 77.3 | Apaf-1 inh conf inactive | Rh110 interf inh inactive
CC(=O)c1cccc(N=c2scc(-c3ccc(S(=O)(=O)N4CCOCC4)cc3)n2CCO)c1	none
Cc1cc(-n2c(C)cc(C(=O)CSc3nnnn3-c3ccc(Cl)cc3)c2C)no1	none
COc1cc(Cl)ccc1NC(=S)N(CCCN1CCOCC1)Cc1cn(C)c2ccccc12	none
O=C(O)c1cccc(NC2=C(N3CCOCC3)C(=O)c3ccccc3C2=O)c1	Apaf1 inhib 84 | Apaf-1 inh conf 81 | Rh110 interf inh inactive | Fluor interf inh inactive
COc1cccc2nc3cc(C)c(C)cc3nc12	Apaf1 inhib 84 | Apaf-1 inh conf inactive | Rh110 interf inh inactive
Cc1[nH]n(-c2ccccc2)c(=O)c1/C=N/NC(=O)c1cccc([N+](=O)[O-])c1	Apaf1 inhib 56 | Apaf-1 inh conf 53 | Rh110 interf inh inactive | Fluor interf inh inactive
C[C@@H]1CN([C@@H](C)CO)C(=O)c2cc(NC(=O)Nc3ccc(F)cc3)ccc2O[C@@H]1CN(C)Cc1ccc(Oc2ccccc2)cc1	Apaf1 inhib 42 (no result: EBNA-1 inh, ZTA counter) | Apaf-1 inh conf inactive | Rh110 interf inh inactive
Cc1[nH]n(-c2ccccc2)c(=O)c1/C=N\NC(=O)C1COc2ccccc2O1 (stereo not given)	Apaf1 inhib 54 | Apaf-1 inh conf 65 | Rh110 interf inh inactive | Fluor interf inh inactive
CC[C@H](C)[C@@H]1NC(=O)c2cc([N+](=O)[O-])cc(I)c2NCC[C@@H](C(N)=O)NC(=O)[C@H](CCCN=C(N)N)NC1=O	none
CN(C)CCN(C(=O)c1ccc2c(c1)OCCO2)c1nc2cc3c(cc2s1)OCO3	none
O=C(NC1(Cc2ccc(O)cc2)CCCCC1)c1ccccc1	none
O=C(Cn1cnc2c(nnn2Cc2ccccc2)c1=O)c1ccc(Cl)cc1	none
Cc1cccc(N(Cc2ccccc2)C(=O)C2CCN(C(=O)c3ccccc3C)CC2)c1	Apaf1 inhib 48 (no result: EBNA-1 inh) | Apaf-1 inh conf inactive | Rh110 interf inh inactive
COc1ccccc1-c1oc2ccccc2c1C#CC1(O)CCCCC1	none (no result: EBNA-1 inh, ZTA counter)
O=S(=O)(c1ccccc1)N1CCN(C(c2ccccc2)c2ccc(OC(F)(F)F)cc2)CC1 (stereo not given)	none
CCC1(C)NC(=O)N(/N=C/c2cc(OC)c(O)c(OC)c2)C1=O (stereo not given)	none
O=C(OCc1nc2ccccc2s1)c1ccc([N+](=O)[O-])o1	Apaf1 inhib 69 | Apaf-1 inh conf inactive | Rh110 interf inh inactive
CCCc1ccc2oc(C(=O)NCCc3nc(C(=O)OCC)cs3)c(C)c2c1	Apaf1 inhib 41 (no result: EBNA-1 inh, PREPL inh, ZTA counter) | Apaf-1 inh conf inactive | Rh110 interf inh inactive
CCN(CC)c1ccc(N=C2C(=O)Nc3ccccc32)cc1	EBNA-1 inh active, ZTA counter active, Apaf1 inhib 47.0 | Apaf-1 inh conf inactive | Rh110 interf inh inactive
Cc1ccc(C(=O)NNc2cc(N3CCCC3)nc(N3CCCC3)n2)cc1	Apaf1 inhib 97 | Apaf-1 inh conf 89 | Rh110 interf inh inactive | Fluor interf inh inactive
CC/C(=N/Nc1ccccc1C)c1cnnc(SC)n1	Apaf1 inhib 40.7 | Apaf-1 inh conf inactive | Rh110 interf inh inactive
O=C(CSc1ncc(-c2ccccc2)n1-c1ccccc1)NCc1ccco1	none
Cn1c(C(=O)NCCN2CCCCCC2)cc2c(=O)n(C)c3ccccc3c21	Apaf1 inhib 43 | Apaf-1 inh conf inactive | Rh110 interf inh inactive
O=C1CC(CSc2ccc(Cl)cc2)=NN1	none
